Here are results for 18 compounds from ChEMBL document CHEMBL2040806, “Synthesis and biological evaluation of analogs of the marine alkaloids granulatimide and isogranulatimide” (Eur J Med Chem, 2012).

Some results are limits rather than exact numbers.

The subject of experiment [1] is B16-F10. Briefly: Cytotoxicity against mouse B16F10 cells after 72 hrs by MTT assay. It is filed as functional, cell-based. To be noted: B16-F10, 72 h. In general terms: Formazan colour is commonly taken as a measure of viable cells.
The nature of experiment [2]: Cytotoxicity against human OE21 cells after 72 hrs by MTT assay. It is filed as functional, cell-based. The conditions noted are these: OE21, 72 h.
A short description of experiment [3]: Cytotoxicity against human Hs683 cells after 72 hrs by MTT assay. The format is functional, cell-based. The conditions noted are these: Hs 683, 72 h.
In experiment [4] the test system is PC-3. Briefly: Cytotoxicity against human PC3 cells after 72 hrs by MTT assay. The format is functional, cell-based. The conditions noted are these: PC-3, 72 h.
Experiment [5] can be described thus: Cytotoxicity against p53-mutant human U373 cells after 72 hrs by MTT assay. It is filed as functional, cell-based, U-373MG ATCC. The conditions noted are these: U373 MG.
Experiment [6] has as its system MCF7. In words: Cytotoxicity against human MCF7 cells after 72 hrs by MTT assay. It is filed as functional, cell-based. To be noted: MCF7, 72 h.
For experiment [7], the system named is LoVo. Briefly: Cytotoxicity against human LoVo cells after 72 hrs by MTT assay. It is filed as functional, cell-based.
Experiment [8] concerns A549. In words: Cytotoxicity against human A549 cells after 72 hrs by MTT assay. The format is functional, cell-based. To be noted: A549, 72 h.
The target in experiment [9] is Glycogen synthase kinase-3 (Sus scrofa, UniProt B2LUN4+I6LNT8). In words: Inhibition of porcine brain GSK3alpha/beta using GS1 as substrate.
In experiment [10] the target is Dual specificity protein kinase CLK1 (Mus musculus, UniProt P22518). In words: Inhibition of GST-fused mouse recombinant CLK1 expressed in Escherichia coli using RS peptide as substrate. Summed up:
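Blanks subtracted, activity as % of uninhibited maximum, DMSO dilution controls, IC50 from dose-response curves.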

For experiment [11], the target named is Dual specificity tyrosine-phosphorylation-regulated kinase 1A (Rattus norvegicus, UniProt Q63470). Briefly: Inhibition of GST-fused rat recombinant DYRK1A expressed in Escherichia coli using Woodtide as substrate and [gamma-33P] after 30 mins by scintillation counting.
Experiment [12] in a line: Inhibition of porcine brain CK1delta/epsilon using CKS peptide as substrate. More on the design: species or system Sus scrofa.
The target of experiment [13] is Cyclin-dependent kinase 5/CDK5 activator 1 (Homo sapiens, UniProt Q00535). Briefly: Inhibition of human recombinant CDK5/p25. It is filed as protein-complex assay. Summed up:
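Human recombinant CDK5/p25 assayed in triplicate in buffer C with 1 mg/ml histone H1 at 30 °C, 15 µM ATP final. Activity as % of uninhibited control after blank subtraction; IC50 from dose-response curves.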

The subject of experiment [14] is HCT-116. In words: Cell cycle arrest in p53 double-mutant human HCT116 cells assessed as mitotic index after 24 hrs by flow cytometric analysis. It is filed as functional. More on the design: concentration or dose not given beside the values. Put shortly: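 HCT116 p53-/- cells pretreated with etoposide for 1 h, then released into drug-free medium with or without inhibitor for 23 h; nocodazole added to trap cells exiting G2/M. Mitotic cells scored by phospho-histone H3 labeling and DNA content (propidium iodide) by flow cytometry.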
(In general: In flow cytometry, cells or beads pass a laser one at a time.)

Cyclin-dependent kinase 5/CDK5 activator 1, sequence (Q00535 whole entry): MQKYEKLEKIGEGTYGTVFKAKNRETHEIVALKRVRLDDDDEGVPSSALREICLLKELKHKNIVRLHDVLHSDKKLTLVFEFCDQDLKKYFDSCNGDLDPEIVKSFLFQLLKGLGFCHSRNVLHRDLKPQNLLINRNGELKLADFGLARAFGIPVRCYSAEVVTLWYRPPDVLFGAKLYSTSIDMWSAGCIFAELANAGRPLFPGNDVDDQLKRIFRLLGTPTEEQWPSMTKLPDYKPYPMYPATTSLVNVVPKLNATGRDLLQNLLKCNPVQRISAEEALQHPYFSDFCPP
Cyclin-dependent kinase 5/CDK5 activator 1, sequence (Q15078 whole entry, further chain): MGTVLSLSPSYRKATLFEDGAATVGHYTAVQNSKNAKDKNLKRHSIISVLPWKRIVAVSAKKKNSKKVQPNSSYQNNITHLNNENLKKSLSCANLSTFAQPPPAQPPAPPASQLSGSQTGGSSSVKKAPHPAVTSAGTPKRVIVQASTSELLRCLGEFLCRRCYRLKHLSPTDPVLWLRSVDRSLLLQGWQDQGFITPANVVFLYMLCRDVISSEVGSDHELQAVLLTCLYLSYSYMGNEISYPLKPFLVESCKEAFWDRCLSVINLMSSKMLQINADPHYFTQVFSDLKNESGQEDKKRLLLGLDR
Dual specificity protein kinase CLK1, sequence (P22518 whole entry, the tested form may be a part): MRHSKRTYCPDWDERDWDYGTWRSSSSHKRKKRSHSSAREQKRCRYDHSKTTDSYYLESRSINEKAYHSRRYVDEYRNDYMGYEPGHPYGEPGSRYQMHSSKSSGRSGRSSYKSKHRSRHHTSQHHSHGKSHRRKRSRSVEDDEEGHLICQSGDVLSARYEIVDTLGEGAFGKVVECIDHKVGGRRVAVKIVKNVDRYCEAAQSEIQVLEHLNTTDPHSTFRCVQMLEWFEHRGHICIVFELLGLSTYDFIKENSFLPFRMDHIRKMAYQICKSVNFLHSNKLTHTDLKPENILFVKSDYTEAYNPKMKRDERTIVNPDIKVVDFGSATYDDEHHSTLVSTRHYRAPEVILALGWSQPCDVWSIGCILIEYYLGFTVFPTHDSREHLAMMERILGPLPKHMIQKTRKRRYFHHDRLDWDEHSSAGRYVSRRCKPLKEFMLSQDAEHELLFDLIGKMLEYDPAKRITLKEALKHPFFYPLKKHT

For orientation: IC50 means the concentration that inhibits the measured activity by half. For the compound `COc1ccc2[nH]c(-n3cccn3)cc2c1`, the 50% inhibitory concentration (IC50) in experiment [1] was over 100 µM; in experiment [2], over 100 µM; in experiment [3] it was 69 µM; in experiment [4], over 100 µM; in [5] it was over 100 µM; in experiment [6] it was over 100 µM. Further, the half-maximal inhibitory concentration (IC50) is 70 µM in [7] and over 100 µM in experiment [8].

With `COc1ccc2[nH]c3c4cn[nH]c4c4c(c3c2c1)C(=O)NC4=O`, the 50% inhibitory concentration (IC50) in experiment [1] is 37 µM; in experiment [3] it was 45 µM; in experiment [4] it was over 100 µM; in [5], 51 µM; in experiment [7], 42 µM; in experiment [8], over 100 µM.

Take `COc1ccc2[nH]c3c(c4c(n5cccc35)C(=O)NC4=O)c2c1`: the IC50 in experiment [9] was 1.7 µM; in experiment [10] it was 10 µM; in [1] it was 22 µM; in experiment [2], 37 µM; in [11], over 10 µM; in experiment [3] it was 58 µM. Besides, the IC50 in experiment [4] is 66 µM; in experiment [5], 26 µM; in experiment [12] it was over 10 µM; in experiment [6], 35 µM; in experiment [13], over 10 µM; in [7] it was 39 µM. Moreover, in experiment [8], half-maximal inhibition (IC50) required 26 µM.

On to `Cc1ccc2[nH]c3c(c4c(n5cccc35)C(=O)NC4=O)c2c1`, for which the IC50 in experiment [9] is 1.7 µM; in experiment [10] it was 1.5 µM; in [1], 15 µM; in experiment [2], over 100 µM; in [11], 8.3 µM; in [3], 45 µM. Moreover, the IC50 is 75 µM in [4]; 22 µM in [5]; over 10 µM in experiment [12]; 42 µM in experiment [6]; 7.5 µM in experiment [13]; 52 µM in experiment [7]. The same compound returned a 50% inhibitory concentration (IC50) in [8] of 14 µM.

Turning to `Cc1ccc2[nH]c(-n3cccn3)c(C3=C(Br)C(=O)NC3=O)c2c1`, the IC50 was 8 µM in experiment [1]; 28 µM in experiment [2]; 29 µM in experiment [3]; 26 µM in experiment [4]; 27 µM in [5]; 15 µM in experiment [6]. The IC50 in experiment [7] was determined as 27 µM; in [8], 29 µM. For the same compound, the Activity in experiment [14] was 5.5%.

As to `O=C1NC(=O)c2c1c1[nH]cnc1c1[nH]c3ccccc3c21` [GRANULATIMIDE], the IC50 came to 5 µM in experiment [1]; 23 µM in experiment [3]; 11 µM in [4]; 6 µM in [5]; 46 µM in experiment [6]; 3 µM in experiment [7]. This compound gave a concentration for half-maximal inhibition (IC50) in experiment [8] of 18 µM. The Activity in experiment [14] is given as 19.4%.

As for `O=C1NC(=O)c2c1c1c3ccccc3[nH]c1n1cncc21` [ISOGRANULATIMIDE], the IC50 in experiment [1] was 35 µM; in experiment [3], over 100 µM; in experiment [4] it was 91 µM; in experiment [5] it was over 100 µM; in experiment [6], 99 µM; in experiment [7], 62 µM. In addition, in [8], the IC50 was 79 µM. Further, the Activity in [14] turned out to be 17.2%.

Consider `COc1ccc2[nH]c(-c3ccc[nH]3)c(C3CC(=O)NC3=O)c2c1` (stereo not drawn), for which the IC50 in [1] amounted to 0.6 µM; in [2] it was 53 µM; in experiment [3], 6 µM; in experiment [4], 6 µM; in experiment [5] it was 15 µM; in [6], 19 µM. Further, the concentration for half-maximal inhibition (IC50) in experiment [7] and in experiment [8] was 4 µM each time.

For the compound `COc1ccc2[nH]c3c(c4c(n5cccc35)C(=O)N(C)C4=O)c2c1`, the half-inhibitory concentration (IC50) in experiment [1] is 27 µM; in experiment [2], over 100 µM; in experiment [3] it was 72 µM; in [4], 64 µM; in [5], 28 µM; in experiment [6] it was 36 µM. In addition, the IC50 is 40 µM in experiment [7] and 36 µM in experiment [8].

With `c1ccc2[nH]c(-n3cccn3)cc2c1`, the IC50 in experiment [1], in experiment [2], in experiment [3], in [4], in experiment [5] and in [6] was over 100 µM in each case. For the same compound, the IC50 in experiment [7] is 86 µM; in experiment [8], over 100 µM.

Consider `COc1ccc2[nH]c(-n3cccn3)c(C3=C(Br)C(=O)NC3=O)c2c1`, for which the half-inhibitory concentration (IC50) in [1] amounted to 8 µM; in [2], 30 µM; in experiment [3], 30 µM; in experiment [4], 26 µM; in [5], 27 µM; in experiment [6], 11 µM. Further, the values for the IC50 in [7] and in experiment [8] were 26 µM and 29 µM, respectively.

Regarding `Cc1ccc2[nH]c(-n3cccn3)cc2c1`, the IC50 in experiment [1], in [2], in experiment [3], in experiment [4], in experiment [5] and in experiment [6] was over 100 µM in each case. The results for the half-maximal inhibitory concentration (IC50) in experiment [7] and in [8] were 87 µM and over 100 µM, respectively.

Consider `Cc1ccc2[nH]c(-c3ccc[nH]3)cc2c1`, for which the Activity in experiment [14] amounted to 5%.

Consider `O=C1NC(=O)c2c1c1[nH]ncc1c1[nH]c3ccccc3c21`, for which the concentration for half-maximal inhibition (IC50) was 0.9 µM in experiment [9]; 0.42 µM in experiment [10]; 75 µM in experiment [1]; 1.7 µM in experiment [11]; 93 µM in [3]; over 100 µM in experiment [4]. In addition, the IC50 was over 100 µM in [5]; 2.6 µM in experiment [12]; 0.91 µM in [13]; 44 µM in [7]; over 100 µM in [8].

In the case of `Cc1ccc2[nH]c(-c3ccc[nH]3)c(C3CC(=O)NC3=O)c2c1` (stereo not drawn), the IC50 in [1] was 0.5 µM; in [2], over 100 µM; in [3] it was 8 µM; in experiment [4], 11 µM; in experiment [5], 5 µM; in experiment [6], 29 µM. The 50% inhibitory concentration (IC50) in experiment [7] is 4 µM; in [8], 20 µM.

Take `COc1ccc2[nH]c3c(c4c(c5ccnn53)C(=O)NC4=O)c2c1`: the IC50 in [9] was 0.7 µM; in experiment [10], over 10 µM; in experiment [2], 35 µM; in experiment [11] it was over 10 µM; in experiment [3] it was 22 µM; in experiment [4], over 100 µM. The concentration for half-maximal inhibition (IC50) in experiment [5] is over 100 µM; in [12], over 10 µM; in experiment [13], over 10 µM; in experiment [7], 34 µM; in experiment [8], 8 µM.

As for `COc1ccc2[nH]c(-c3ccc[nH]3)cc2c1`, the 50% inhibitory concentration (IC50) amounted to 61 µM in [1]; 33 µM in experiment [2]; 50 µM in experiment [3]; 26 µM in experiment [4]; 43 µM in experiment [5]; 84 µM in experiment [6]. Moreover, the figures for the IC50 in experiment [7] and in [8] were 26 µM and 55 µM, respectively. Besides, the Activity in experiment [14] stood at 8.3%.

Take `O=C1NC(=O)C(c2c(-n3cccn3)[nH]c3ccccc23)=C1Br`: the IC50 in [1] amounted to 13 µM; in experiment [2], 27 µM; in [3] it was 29 µM; in [4] it was 27 µM; in experiment [5], 27 µM; in experiment [6], 27 µM. Also, the half-maximal inhibitory concentration (IC50) in experiment [7] worked out at 24 µM; in experiment [8], 25 µM.
